Active and inactive are the calls of the source. The rule behind the calls is not given here.
Experiments:
Inhibin beta A chain = biological target: T1, Inhibin beta A chain (Mus musculus, UniProt Q04998); experiment: Antagonist activity at activin A in mouse LbetaT2 cells transfected with -338 promoter region of FSHbeta gene conjugated to luciferase reporter assessed as inhibition of FSHbeta promoter activation by luciferase assay; type: cell-based
T1 sequence (Q04998 whole entry): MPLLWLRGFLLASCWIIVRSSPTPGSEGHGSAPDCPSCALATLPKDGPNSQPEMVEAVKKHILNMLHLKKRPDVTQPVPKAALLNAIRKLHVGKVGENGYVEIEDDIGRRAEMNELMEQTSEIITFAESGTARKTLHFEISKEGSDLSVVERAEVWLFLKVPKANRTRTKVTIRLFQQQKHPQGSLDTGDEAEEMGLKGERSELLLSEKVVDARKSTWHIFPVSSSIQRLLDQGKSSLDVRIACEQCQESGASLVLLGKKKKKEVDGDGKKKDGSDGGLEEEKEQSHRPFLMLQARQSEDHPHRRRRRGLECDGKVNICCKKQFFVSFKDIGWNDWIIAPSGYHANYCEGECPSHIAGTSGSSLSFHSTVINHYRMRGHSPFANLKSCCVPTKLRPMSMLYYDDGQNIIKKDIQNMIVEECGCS
Method in brief: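 −338FSHβ-Luc stably transfected LβT2 cells, 5 × 10^4 cells/well, plated 24 h, then given activin A (0.2 nM) with compound at 0.4–100 µM (in DMSO) or Fst288 0.05–4 nM as control, 6 h at 37 °C in serum-free, phenol red-free DMEM-F12. Cells lysed, luciferase activity read; IC50 from sigmoidal variable-slope fit; means ± SD.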

HepG2 = experiment: […] in human HepG2 cells assessed as cell viability after 96 hrs by MTT assay; type: functional, cell-based; settings: HepG2, 96 h
Method in brief: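 HepG2 cells (5 × 10^4/well) treated with 1 nM activin A alone (DMSO solvent control) or with compound 1.6–200 µM or Fst288 0.5–8 nM, 96 h at 37 °C in DMEM with 0.2% FBS, pyruvate, glutamine. MTT added 0.5–1 h for viability as reversal of activin-induced apoptosis; IC50 from sigmoidal variable-slope fit; means ± SD.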

[1] = Solubility of the compound in cell growth medium up to 200 uM after 24 hrs by upright light microscopy; type: physicochemical
Method in brief: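 Compound from 50 mM DMSO stock diluted to 200 µM final in DMEM-F12 with 5% FBS, 1% penicillin/streptomycin, […] D-glucose, held 24 h; precipitate checked visually under upright light microscope.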

[2] = Cytotoxicity against mouse LbetaT2 cells assessed as reduction in cell viability at 100 uM after 24 hrs by MTT assay; type: functional
Method in brief: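 LβT2 gonadotrope cells seeded 5 × 10^4/well, grown 24 h in DMEM-F12 with 5% FBS and […] D-glucose, then exposed to compound at 10 or 100 µM in growth medium for 24 h. MTT added for a further 2–3 h; absorbance at 490 nm as viability.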

[3] = biological target: T2, Inhibin beta A chain (Mus musculus) (UniProt Q04998); experiment: Inhibition of activin A stimulated 4 day old CD1 mouse ovarian cell proliferation at 200 uM for 4 days by BrdU assay
T2 sequence (whole entry): T1 sequence (Q04998 whole entry)
Method in brief: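 Ovaries from 4-day-old CD1 mice cultured on membrane inserts in DMEM/F12 with 0.03% BSA with 1 nM activin A plus compound at 200 µM (DMSO control; Fst288 4 nM or inhibin A 8 nM references) for 4 days, then 10 µM BrdU for 24 h. Genomic DNA (150 ng) denatured, dot-blotted, probed with anti-BrdU, ECL, densitometry; three independent experiments; ANOVA/Tukey.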

[4] = biological target: T3, Inhibin beta A chain (Homo sapiens) (UniProt P08476); experiment: Inhibition of interaction of activin A (unknown origin)/ActRIIA-ECD complex with ALK4-ECD-Fc after 120 secs by competitive binding/ Blitz binding assay
T3 sequence (whole entry): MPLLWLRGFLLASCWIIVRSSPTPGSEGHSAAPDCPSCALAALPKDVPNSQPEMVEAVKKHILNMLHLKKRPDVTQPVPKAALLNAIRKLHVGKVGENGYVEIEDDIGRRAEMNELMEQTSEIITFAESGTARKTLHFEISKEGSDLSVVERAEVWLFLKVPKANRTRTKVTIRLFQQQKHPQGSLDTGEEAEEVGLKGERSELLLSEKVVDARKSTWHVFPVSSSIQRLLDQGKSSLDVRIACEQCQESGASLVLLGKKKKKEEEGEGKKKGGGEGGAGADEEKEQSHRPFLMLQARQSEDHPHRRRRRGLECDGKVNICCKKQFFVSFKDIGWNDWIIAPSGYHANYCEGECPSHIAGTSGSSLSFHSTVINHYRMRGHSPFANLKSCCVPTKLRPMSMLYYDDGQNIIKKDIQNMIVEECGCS
Method in brief: (§1)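 ALK4-ECD-Fc (50 ng/mL) captured on a protein A biosensor for 120 s, then dipped into activin A/ActRIIA-ECD premixed 1:2 molar, 1.6 µM final in PBS, with solvent or compound at 0.4, 1.6, 6.25 or 25 µM; 120 s association, 120 s dissociation in PBS; wavelength shift monitored by Blitz.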

[5] = biological target: T3, Inhibin beta A chain (Homo sapiens); experiment: Inhibition of interaction of activin A (unknown origin) with ActRIIA-ECD complex at 25 uM after 120 secs by competitive binding/ Blitz binding assay
Method in brief: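 Protein A biosensor (Blitz, dip-and-read) loaded with ActRIIA-ECD-Fc; activin A at 1.6 µM final, with solvent or compound at 25 µM, 120 s association and 120 s dissociation in PBS; real-time wavelength shift recorded.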

Mus musculus [6] = experiment: Inhibition of activin - stimulated serum FSH level in ovariectomized CD1 mouse at 60 mg/kg, sc by ELISA (reference value: 100%); type: functional
Method in brief: (§2)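 Ovariectomized 12-week-old CD1 mice dosed subcutaneously twice daily for 2 days (4 doses); vehicle TBS or DMSO; Fst288 200 µg/kg for 3 doses as reference. Serum then collected, stored −20 °C, FSH measured by ELISA (sensitivity 0.35 mIU/mL, read 450 nm); vehicle mean set to 100%. 5–7 mice per group, 10 controls; one-way ANOVA with Tukey.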

Mus musculus [7] = experiment: Inhibition of activin - stimulated serum FSH level in ovariectomized CD1 mouse at 15 mg/kg, sc by ELISA (reference value: 100%); type: functional, organism-based; method in brief: as §2
[8] = biological target: T3, Inhibin beta A chain (Homo sapiens); experiment: Inhibition of interaction of activin A (unknown origin)/ActRIIA-ECD complex with ALK4-ECD-Fc at 25 uM after 120 secs by competitive binding/ Blitz binding assay; method in brief: as §1
[9] = biological target: T4, Growth/differentiation factor 8 (Mus musculus, UniProt O08689); experiment: Antagonist activity at myostatin in mouse LbetaT2 cells transfected with -338 promoter region of FSHbeta gene conjugated to luciferase reporter assessed as inhibition of FSHbeta promoter activation by luciferase assay; type: cell-based
T4 sequence (O08689 whole entry): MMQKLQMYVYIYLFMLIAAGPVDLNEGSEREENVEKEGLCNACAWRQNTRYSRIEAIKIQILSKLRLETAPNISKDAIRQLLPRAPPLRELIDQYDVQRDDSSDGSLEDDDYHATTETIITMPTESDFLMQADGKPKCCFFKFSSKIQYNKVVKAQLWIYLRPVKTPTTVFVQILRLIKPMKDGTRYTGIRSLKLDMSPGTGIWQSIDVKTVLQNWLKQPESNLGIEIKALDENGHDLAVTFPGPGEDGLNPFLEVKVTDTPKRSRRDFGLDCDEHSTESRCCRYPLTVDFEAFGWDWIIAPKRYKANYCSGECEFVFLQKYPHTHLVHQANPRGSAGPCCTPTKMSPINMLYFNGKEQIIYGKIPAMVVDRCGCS
Method in brief: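 Stable −338FSHβ-Luc LβT2 cells were plated at 5 × 10^4/well. They were stimulated with myostatin (0.2 nM) plus DMSO solvent control, or with compound at 0.8–100 µM, for 6 h at 37 °C in serum-free, phenol red-free DMEM-F12. Cells were lysed for luciferase readout. Runs were in triplicate across three experiments, and IC50 came from a sigmoidal variable-slope fit, reported as mean ± SD.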

Mus musculus [10] = experiment: Toxicity in ovariectomized CD1 mouse assessed as change in behavior at 60 mg/kg, sc twice daily for 2 days; type: organism-based; settings: in vivo, 48 h
Method in brief: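 Ovariectomized 12-week-old CD1 mice given subcutaneous compound twice daily for 2 days (4 doses); behaviour observed after injection.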

Mus musculus [11] = experiment: Inhibition of activin - stimulated serum FSH level in ovariectomized CD1 mouse at 30 mg/kg, sc by ELISA (reference value: 100%); type: functional; method in brief: as §2
[12] = biological target: Growth/differentiation factor 8 (Homo sapiens) (UniProt O14793); experiment: Inhibition of interaction of myostatin (unknown origin)/ActRIIA-ECD complex with ALK4-ECD-Fc at 25 uM after 120 secs by competitive binding/ Blitz binding assay
Method in brief: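 Blitz biolayer assay: ALK4-ECD-Fc (50 ng/mL) captured on protein A biosensor 120 s, exposed to myostatin/ActRIIA-ECD premixed 1:2 molar at 1.6 µM final in PBS with solvent or compound at 25 µM; 120 s association, 120 s dissociation; real-time wavelength shift.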

Mus musculus [13] = experiment: Toxicity in ovariectomized CD1 mouse assessed as liver and kidney histopathology at 60 mg/kg, sc twice daily for 2 days; type: organism-based; settings: in vivo, 48 h
Method in brief: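 Ovariectomized CD1 mice given vehicle or 60 mg/kg subcutaneously, 4 doses over 2 days; kidney and liver fixed in Modified Davidson's fixative 5 days at 4 °C, paraffin-embedded, H&E stained for histopathology.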

Question: With O=C1CC[C@](CCC(=O)N2CCC([C@@H](O)c3cccnc3)CC2)(Cc2cccc3ccccc23)N1 as the molecule, how does the IC50 (Inhibin beta A chain) read?
Answer: 23.6 µM

Question: And the IC50 (HepG2)?
Answer: > 200 µM

Question: And the solubility [1]?
Answer: soluble

Question: What about the inhibition at 100 µM [2] of the same molecule?
Answer: < 20%

Question: Which IC50 (Inhibin beta A chain) does the source give for CC(C)(O)C#Cc1ccc(CN2CCC[C@@H](CCC(=O)N3CCOCC3)C2)s1 here?
Answer: 4.42 µM

Question: What about the IC50 (HepG2) of the same molecule?
Answer: 23.2 µM

Question: What about the solubility [1] of the same molecule?
Answer: soluble

Question: What about the inhibition [3] of the same molecule?
Answer: Active

Question: And the inhibition at 100 µM [2]?
Answer: < 20%

Question: Which results are given for Cc1n[nH]c(O)c1C(c1ccc(-c2ccccc2C(=O)O)o1)c1c(C)n[nH]c1O?
Answer: IC50 (Inhibin beta A chain): > 100 µM; solubility [1]: soluble; inhibition at 100 µM [2]: < 20%

Question: With COc1ccc(OC[C@@H](O)CN2CCC(O)CC2)c(CNCCc2cccnc2)c1 as the molecule, how does the IC50 (Inhibin beta A chain) read?
Answer: 4.18 µM

Question: And the IC50 (HepG2)?
Answer: 47.3 µM

Question: And the solubility [1]?
Answer: soluble

Question: What about the inhibition at 100 µM [2] of the same molecule?
Answer: < 20%

Question: Which IC50 (Inhibin beta A chain) does the source give for COc1cccc(CO[C@H]2CN(CCc3ccccc3)C(=O)CN(C(=O)[C@@H]3CNC(=O)C3)C2)c1 here?
Answer: > 100 µM

Question: What about the solubility [1] of the same molecule?
Answer: soluble

Question: What about the inhibition at 100 µM [2] of the same molecule?
Answer: < 20%

Question: With O=C(NCc1cccc(F)c1)[C@@H]1CCC(=O)N(CCCN2CCCC2=O)C1 as the molecule, how does the IC50 (Inhibin beta A chain) read?
Answer: > 100 µM

Question: And the solubility [1]?
Answer: soluble

Question: What about the inhibition at 100 µM [2] of the same molecule?
Answer: < 20%

Question: Which IC50 (Inhibin beta A chain) does the source give for O=C(N[C@H](Cc1ccc2c(c1)OCO2)C(=O)N[C@@H](Cc1c[nH]c2ccccc12)C(=O)O)c1ccccc1 here?
Answer: > 100 µM

Question: What about the solubility [1] of the same molecule?
Answer: soluble

Question: What about the inhibition at 100 µM [2] of the same molecule?
Answer: < 20%

Question: Which inhibition [4] does the source give for CCn1c(-c2cccnc2)nc2cc(NC(=O)COC)cc(C(=O)NCc3ccccc3)c21 here?
Answer: Dose-dependent effect

Question: What about the Activity [5] of the same molecule?
Answer: inactive

Question: What about the IC50 (Inhibin beta A chain) of the same molecule?
Answer: 3.67 µM

Question: And the IC50 (HepG2)?
Answer: 12.1 µM

Question: And the inhibition in vivo at 60 mg/kg (Mus musculus [6])?
Answer: 70%

Question: What about the solubility [1] of the same molecule?
Answer: soluble

Question: What about the Activity (Mus musculus [7]) of the same molecule?
Answer: inactive

Question: And the Activity [8]?
Answer: Active

Question: And the IC50 [9]?
Answer: 47.9 µM

Question: And the Activity (Mus musculus [10])?
Answer: Non-toxic

Question: And the inhibition in vivo at 30 mg/kg (Mus musculus [11])?
Answer: 70%

Question: What about the Activity [12] of the same molecule?
Answer: inactive

Question: What about the Activity (Mus musculus [13]) of the same molecule?
Answer: Non-toxic

Question: And the inhibition [3]?
Answer: Active

Question: What about the inhibition at 100 µM [2] of the same molecule?
Answer: < 20%

Question: With Cn1cc(CN2C[C@H](OCc3cccnc3)CN(Cc3ccc(C#CC(C)(C)O)cc3)CC2=O)cn1 as the molecule, how does the IC50 (Inhibin beta A chain) read?
Answer: 4.25 µM

Question: What about the IC50 (HepG2) of the same molecule?
Answer: 43.9 µM

Question: What about the solubility [1] of the same molecule?
Answer: soluble

Question: What about the inhibition at 100 µM [2] of the same molecule?
Answer: < 20%

Question: Which IC50 (Inhibin beta A chain) does the source give for O=C(NCc1ccccc1)c1nn(CCO)c2c1CN(C1CCCC1)CC2 here?
Answer: > 100 µM

Question: What about the solubility [1] of the same molecule?
Answer: soluble

Question: What about the inhibition at 100 µM [2] of the same molecule?
Answer: < 20%

Question: Which IC50 (Inhibin beta A chain) does the source give for CCCn1ncc(CN2CCN(CCCc3ccccc3)[C@@H](CCO)C2)c1C here?
Answer: > 100 µM

Question: What about the solubility [1] of the same molecule?
Answer: soluble

Question: What about the inhibition at 100 µM [2] of the same molecule?
Answer: < 20%
